Assay results from ChEMBL document CHEMBL1125600, “Sulfonylbenzoyl-nitrostyrenes: potential bisubstrate type inhibitors of the EGF-receptor tyrosine protein kinase” (J Med Chem, 1991).

Assays:
[1] = Antiproliferative activity tested by using EGF- stimulated cellular proliferation of balb/MK mouse epidermal keratinocytes (balb/MK cells)
[2] = target: Tyrosine-protein kinase ABL (Homo sapiens, UniProt P00519+P42684); assay: Inhibition of recombinant v-Abl tyrosine kinase.; format: protein assay
Outline: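 The reaction contained 20 mM Tris pH 7.5, 10 mM MgCl2, 10 µM [γ-32P]ATP and about 50 ng enzyme. Compounds were in DMSO. Reactions were stopped with trichloroacetic acid and aliquots were spotted on P81 paper.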

[3] = Inhibition of the protein kinase C.
[4] = target: Epidermal growth factor receptor (Homo sapiens, UniProt P00533); assay: Inhibition of the epidermal growth factor receptor expressed in A431 cell line
Chain of Epidermal growth factor receptor (P00533 whole entry): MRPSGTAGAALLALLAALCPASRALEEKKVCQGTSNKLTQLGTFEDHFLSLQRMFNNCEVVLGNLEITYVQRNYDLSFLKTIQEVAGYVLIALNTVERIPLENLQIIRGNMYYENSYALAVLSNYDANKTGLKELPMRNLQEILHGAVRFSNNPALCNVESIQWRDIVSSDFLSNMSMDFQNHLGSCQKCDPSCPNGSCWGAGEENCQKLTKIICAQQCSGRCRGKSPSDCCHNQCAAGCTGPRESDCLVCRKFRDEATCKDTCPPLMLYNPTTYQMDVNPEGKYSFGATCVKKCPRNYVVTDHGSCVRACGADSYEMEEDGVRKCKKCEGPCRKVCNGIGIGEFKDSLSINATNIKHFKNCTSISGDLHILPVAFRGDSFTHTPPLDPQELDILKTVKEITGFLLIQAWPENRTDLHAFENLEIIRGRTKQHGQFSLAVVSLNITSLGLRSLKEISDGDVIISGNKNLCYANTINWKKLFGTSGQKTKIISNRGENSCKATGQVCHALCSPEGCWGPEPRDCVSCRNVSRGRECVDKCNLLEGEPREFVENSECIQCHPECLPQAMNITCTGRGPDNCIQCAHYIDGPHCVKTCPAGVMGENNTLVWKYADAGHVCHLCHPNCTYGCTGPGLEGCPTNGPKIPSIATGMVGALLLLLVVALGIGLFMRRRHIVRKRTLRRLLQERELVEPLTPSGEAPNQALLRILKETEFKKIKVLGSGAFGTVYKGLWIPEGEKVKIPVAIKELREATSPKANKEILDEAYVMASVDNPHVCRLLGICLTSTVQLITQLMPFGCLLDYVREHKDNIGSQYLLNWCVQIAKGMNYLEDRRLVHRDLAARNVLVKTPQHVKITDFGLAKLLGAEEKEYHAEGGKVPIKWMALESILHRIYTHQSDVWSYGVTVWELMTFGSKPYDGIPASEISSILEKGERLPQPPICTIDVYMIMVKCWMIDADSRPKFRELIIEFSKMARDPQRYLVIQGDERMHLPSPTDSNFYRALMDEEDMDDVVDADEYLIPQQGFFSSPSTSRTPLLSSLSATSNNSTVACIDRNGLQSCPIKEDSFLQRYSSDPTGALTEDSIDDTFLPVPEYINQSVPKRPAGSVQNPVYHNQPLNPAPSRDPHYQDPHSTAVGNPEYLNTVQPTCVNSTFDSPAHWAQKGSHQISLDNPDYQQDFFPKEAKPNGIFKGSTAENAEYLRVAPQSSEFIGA

Row | IC50 [2] [µM] | IC50 [3] [µM] | IC50 [4] [µM] | Structure (SMILES) | IC50 [1] [µM]
1 | 5 | 60 | 5.4 | NCCNC(=O)c1ccc(S(=O)(=O)Oc2ccc(/C=C/[N+](=O)[O-])cc2)cc1 | 32
2 |  |  | > 100 | CCCCNC(=O)c1ccc(S(=O)(=O)Oc2ccc(C=O)cc2)cc1 | > 50
3 | 35 | 290 | 0.4 | CNC(=O)c1ccc(S(=O)(=O)Oc2ccc(/C=C/[N+](=O)[O-])cc2)cc1 | 5.2
4 | 100 | > 500 | 1 | O=C(O)c1ccc(S(=O)(=O)Oc2ccc(/C=C/[N+](=O)[O-])cc2)cc1 | > 50
5 | > 100 | > 500 | 4.8 | CCCCNC(=O)c1ccc(S(=O)(=O)Oc2ccc(/C=C/[N+](=O)[O-])cc2)cc1 | 3.8
6 | > 100 | > 500 | 1.5 | COC(=O)c1ccc(S(=O)(=O)Oc2ccc(/C=C/[N+](=O)[O-])cc2)cc1 | 12
7 | > 100 | 340 | 1.3 | CC(C)(C)NC(=O)c1ccc(S(=O)(=O)Oc2ccc(/C=C/[N+](=O)[O-])cc2)cc1 | 2.1

More lines, now with the values behind:

Row | Structure (SMILES) | IC50 [2] [µM] | IC50 [3] [µM] | IC50 [4] [µM] | IC50 [1] [µM]
8 | O=[N+]([O-])/C=C/c1ccc(O)cc1 | > 100 | > 500 | 10.1 | 4.8
9 | COc1cc(/C=C/[N+](=O)[O-])ccc1O | > 100 | > 500 | 7.9 | 3.5
10 | C[C@@H](NC(=O)c1ccc(S(=O)(=O)Oc2ccc(/C=C/[N+](=O)[O-])cc2)cc1)C(=O)N[C@H](C)C(=O)NCCNC(=O)OC(C)(C)C |  | > 500 | > 50 | > 50
11 | C[C@@H](NC(=O)c1ccc(S(=O)(=O)Oc2ccc(/C=C/[N+](=O)[O-])cc2)cc1)C(=O)N[C@H](C)C(=O)NCCN | 15 | 250 | 17 | > 50
12 | C[C@@H](NC(=O)[C@@H](C)NC(=O)c1ccc(S(=O)(=O)Oc2ccc(/C=C/[N+](=O)[O-])cc2)cc1)C(=O)O | 35 | > 100 | 7 | > 50
13 | C[C@@H](NC(=O)c1ccc(S(=O)(=O)Oc2ccc(/C=C/[N+](=O)[O-])cc2)cc1)C(=O)N[C@H](C)C(=O)OC(C)(C)C | > 100 | > 450 | 40 | 2.7
14 | CC(C)(C)OC(=O)NCCNC(=O)c1ccc(S(=O)(=O)Oc2ccc(/C=C/[N+](=O)[O-])cc2)cc1 | > 100 | 320 | 1.4 | 4.8
15 | COc1cc(/C=C/[N+](=O)[O-])ccc1OS(=O)(=O)c1ccc(C(=O)O)cc1 | 40 | > 500 | 2.8 | 35
16 | O=C(O)c1ccc(S(=O)(=O)Oc2ccc(/C=C/[N+](=O)[O-])cc2)cc1O | 27 | 500 | 0.054 | > 50
17 | COc1cc(/C=C/[N+](=O)[O-])ccc1OS(=O)(=O)c1ccc(C(=O)OC[C@H]2O[C@@H](n3cnc4c(N)ncnc43)[C@H](O)[C@@H]2O)cc1 | 100 | 10 | 0.5 | 45
18 | Nc1ncnc2c1ncn2[C@@H]1O[C@H](COC(=O)c2ccc(S(=O)(=O)Oc3ccc(/C=C/[N+](=O)[O-])cc3)cc2)[C@@H](O)[C@H]1O | > 100 | 13 | 0.6 | 61
19 | COC(=O)c1ccc(S(=O)(=O)Oc2ccc(/C=C/[N+](=O)[O-])cc2)cc1O | > 100 |  | 1.8 | 5.7
20 | O=C(O)c1ccc(S(=O)(=O)Oc2ccc(/C=C/[N+](=O)[O-])cc2)c(O)c1 | 100 | > 500 | 0.31 | > 50
21 | C/C(=C\c1ccc(O)c(O)c1)[N+](=O)[O-] | 100 | > 500 | 9.4 | 2.1
22 | O=[N+]([O-])/C=C/c1ccc(O)c(O)c1 | 100 | > 500 | 8.8 | 2.9
23 | CNC(=O)c1ccc(S(=O)(=O)Oc2ccc(/C=C(\C)[N+](=O)[O-])cc2OC)cc1 |  | > 500 | 4 | 2.1
